For one test, the system named is IKKβ. The conditions noted are these: ref 22 (Kasinski et al.); cited from earlier work.
Test [1] addresses receptor tyrosine kinase IGFR (Homo sapiens, UniProt P08069). The test can be described thus: Preliminary kinase screen, IGFR. It is filed as biochemical. The following applies: small panel of kinases.
Test [2] addresses cytoplasmic tyrosine kinase Src (Homo sapiens, UniProt P12931). The experiment in a line: Preliminary kinase screen, Src. It counts as biochemical. The conditions noted are these: small panel of kinases.
For test [3], the target named is T1, AKT2 (Homo sapiens, UniProt P31751). The test can be described thus: ADP Quest enzyme kinetics, Michaelis-Menten global analysis. It is filed as biochemical. The conditions noted are these: varying ATP and inhibitor concentrations. The method in brief:
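Purified recombinant human AKT2 with Crosstide peptide substrate; reactions run 10-90 min using fresh samples at varying ATP and inhibitor concentrations. ADP Quest enzyme-coupled fluorescence gave total ADP, and rates came from ADP formed over time. Rates were fitted by global non-linear regression to Michaelis-Menten competitive (shared Ki and Vmax) and mixed (shared Ki, α) models, with Ki and Vmax >0.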

A further test addresses T2, NEK1 (Homo sapiens, UniProt Q96PY6).
T2 sequence (Q96PY6 1-1258): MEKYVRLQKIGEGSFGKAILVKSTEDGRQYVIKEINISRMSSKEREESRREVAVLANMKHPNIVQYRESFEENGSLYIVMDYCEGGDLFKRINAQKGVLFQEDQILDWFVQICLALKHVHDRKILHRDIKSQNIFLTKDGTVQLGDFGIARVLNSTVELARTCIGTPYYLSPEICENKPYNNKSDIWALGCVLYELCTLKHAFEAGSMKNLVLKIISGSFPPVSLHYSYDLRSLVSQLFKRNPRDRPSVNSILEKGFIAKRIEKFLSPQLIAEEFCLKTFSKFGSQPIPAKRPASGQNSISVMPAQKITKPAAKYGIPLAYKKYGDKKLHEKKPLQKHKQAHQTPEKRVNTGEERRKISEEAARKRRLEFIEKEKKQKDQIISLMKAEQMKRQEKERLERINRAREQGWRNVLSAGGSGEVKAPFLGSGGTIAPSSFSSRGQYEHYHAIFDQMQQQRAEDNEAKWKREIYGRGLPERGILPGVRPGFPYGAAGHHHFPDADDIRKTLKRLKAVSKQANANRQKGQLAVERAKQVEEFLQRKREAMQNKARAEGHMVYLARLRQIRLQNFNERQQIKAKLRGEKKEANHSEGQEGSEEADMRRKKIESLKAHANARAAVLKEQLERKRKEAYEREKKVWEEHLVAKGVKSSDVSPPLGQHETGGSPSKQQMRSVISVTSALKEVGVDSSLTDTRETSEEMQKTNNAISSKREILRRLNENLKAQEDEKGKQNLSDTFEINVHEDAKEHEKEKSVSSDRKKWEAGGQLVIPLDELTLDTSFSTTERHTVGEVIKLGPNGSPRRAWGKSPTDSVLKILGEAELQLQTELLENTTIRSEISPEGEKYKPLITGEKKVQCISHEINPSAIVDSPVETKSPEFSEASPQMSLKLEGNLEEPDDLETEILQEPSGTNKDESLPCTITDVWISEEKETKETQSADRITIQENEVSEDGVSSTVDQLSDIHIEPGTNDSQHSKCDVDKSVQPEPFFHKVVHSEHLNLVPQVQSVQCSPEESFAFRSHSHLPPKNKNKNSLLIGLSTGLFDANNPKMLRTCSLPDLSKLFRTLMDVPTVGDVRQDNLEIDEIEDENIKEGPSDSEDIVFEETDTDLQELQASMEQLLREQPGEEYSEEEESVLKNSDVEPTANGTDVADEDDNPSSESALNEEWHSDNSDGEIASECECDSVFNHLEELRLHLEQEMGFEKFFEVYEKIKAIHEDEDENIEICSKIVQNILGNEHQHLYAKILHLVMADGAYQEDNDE
The experiment in a line: Z'-LYTE in vitro kinase assay, NEK1. It is filed as biochemical. The conditions noted are these: read-out: inhibition of NEK1.

The next test has as its target T3, ACVR1B (Homo sapiens, UniProt P36896).
T3 sequence (P36896 24-505): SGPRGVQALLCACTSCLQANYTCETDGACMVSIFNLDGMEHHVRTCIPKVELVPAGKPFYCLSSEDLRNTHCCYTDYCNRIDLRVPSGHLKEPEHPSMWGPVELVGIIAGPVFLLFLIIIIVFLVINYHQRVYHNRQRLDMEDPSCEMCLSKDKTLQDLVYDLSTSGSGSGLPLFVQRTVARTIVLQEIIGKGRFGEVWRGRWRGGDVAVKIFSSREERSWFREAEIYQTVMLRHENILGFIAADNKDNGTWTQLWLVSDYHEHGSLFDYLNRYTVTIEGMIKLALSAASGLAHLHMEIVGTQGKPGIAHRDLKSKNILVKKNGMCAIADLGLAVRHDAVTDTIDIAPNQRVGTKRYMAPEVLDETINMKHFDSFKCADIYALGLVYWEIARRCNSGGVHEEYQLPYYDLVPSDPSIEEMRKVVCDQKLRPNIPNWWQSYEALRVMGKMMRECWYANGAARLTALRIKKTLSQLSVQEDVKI
The experiment in a line: Kinase profile screen at 5 μM, ACVR1B. It is filed as biochemical. The following applies: read-out: inhibition of ACVR1B. The method in brief:
(§1)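 Most kinases used the Z'Lyte read-out: a FRET-labelled peptide, protease development, and coumarin/fluorescein emission ratio. Some used Adapta (ADP TR-FRET) or a kinase cascade. Protease- and fluorescence-interference control wells were included. Values above 100% or below 0% were taken as maximal or no inhibition.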

A further test concerns the target CDK7 (Homo sapiens, UniProt P50613). The experiment in a line: Kinase profile screen at 5 μM, CDK7. It counts as biochemical. The conditions noted are these: read-out: inhibition of CDK7. The method in brief:
as §1

The target of the next test is PIM1 (Homo sapiens, UniProt P11309). The experiment in a line: Kinase profile screen at 5 μM, PIM1. It counts as biochemical. The following applies: read-out: inhibition of PIM1. The method in brief: as §1
The conditions of test [4]: cited from earlier work.
A further test has as its target T4, CHEK1 (Homo sapiens, UniProt O14757).
T4 sequence (O14757 1-476): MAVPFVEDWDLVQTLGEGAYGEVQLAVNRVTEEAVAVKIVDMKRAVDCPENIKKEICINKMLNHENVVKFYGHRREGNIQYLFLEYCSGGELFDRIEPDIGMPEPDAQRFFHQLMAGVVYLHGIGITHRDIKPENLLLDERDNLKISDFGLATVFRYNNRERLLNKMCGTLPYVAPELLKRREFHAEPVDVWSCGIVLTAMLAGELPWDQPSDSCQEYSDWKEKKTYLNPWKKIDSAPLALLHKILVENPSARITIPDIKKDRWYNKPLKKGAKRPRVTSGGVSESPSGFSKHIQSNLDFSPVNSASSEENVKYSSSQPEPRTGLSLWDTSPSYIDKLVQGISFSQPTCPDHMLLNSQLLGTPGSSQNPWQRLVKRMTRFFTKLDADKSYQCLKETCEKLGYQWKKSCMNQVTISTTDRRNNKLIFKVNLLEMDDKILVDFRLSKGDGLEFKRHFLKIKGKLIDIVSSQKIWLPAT
The experiment in a line: Kinase profile screen at 5 μM, CHEK1. It counts as biochemical. The conditions noted are these: read-out: inhibition of CHEK1. The method in brief: as §1

For a further test, the system named is panel of 50 kinases. The experiment in a line: Kinase profile screen, 50-kinase panel. It counts as biochemical. The conditions noted are these: 5 μM, of fifty kinases tested. The procedure, abridged: as §1
The next test has as its target KDR (VEGFR2) (Homo sapiens, UniProt P35968). The experiment in a line: Z'-LYTE in vitro kinase assay, KDR. It is filed as biochemical. The following applies: read-out: inhibition of KDR.
For test [5], the target named is T1, AKT2. The experiment in a line: Z'-LYTE in vitro kinase assay, AKT2. It is filed as biochemical. The following applies: preliminary screen, small panel of kinases.
Another test deals with T5, IKBKB (IKKβ) (Homo sapiens, UniProt O14920).
T5 sequence (O14920 1-756): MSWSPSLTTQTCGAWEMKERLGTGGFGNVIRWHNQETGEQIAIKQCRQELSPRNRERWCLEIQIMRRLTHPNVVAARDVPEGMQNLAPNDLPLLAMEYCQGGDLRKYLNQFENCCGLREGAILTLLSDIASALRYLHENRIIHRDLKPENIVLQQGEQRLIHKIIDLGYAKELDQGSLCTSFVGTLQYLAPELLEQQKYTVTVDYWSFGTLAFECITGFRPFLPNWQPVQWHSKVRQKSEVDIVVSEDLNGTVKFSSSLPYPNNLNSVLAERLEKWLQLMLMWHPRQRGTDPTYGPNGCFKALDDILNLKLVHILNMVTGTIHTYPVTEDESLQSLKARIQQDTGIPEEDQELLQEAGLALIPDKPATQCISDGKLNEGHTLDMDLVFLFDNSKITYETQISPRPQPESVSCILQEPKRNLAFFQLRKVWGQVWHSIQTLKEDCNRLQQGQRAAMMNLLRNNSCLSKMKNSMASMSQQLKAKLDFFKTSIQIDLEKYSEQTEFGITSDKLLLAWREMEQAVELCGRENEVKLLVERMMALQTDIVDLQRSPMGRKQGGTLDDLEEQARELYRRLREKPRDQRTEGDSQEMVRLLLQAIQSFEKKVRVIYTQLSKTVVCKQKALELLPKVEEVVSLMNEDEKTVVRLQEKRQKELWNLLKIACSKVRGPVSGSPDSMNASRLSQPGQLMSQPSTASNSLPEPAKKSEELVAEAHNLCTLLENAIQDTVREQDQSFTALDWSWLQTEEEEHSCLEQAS
The test can be described thus: Z'-LYTE in vitro kinase assay, IKKβ. It counts as biochemical. The conditions noted are these: preliminary screen, small panel of kinases.

Another test has as its target CDK2 (Homo sapiens, UniProt P24941). The test can be described thus: Kinase profile screen at 5 μM, CDK2. The following applies: read-out: inhibition of CDK2. It is filed as biochemical. The procedure, abridged: as §1
In the next test the target is PRKCβ1 (Homo sapiens, UniProt P05771). The experiment in a line: Kinase profile screen at 5 μM, PRKCβ1. It is filed as biochemical. The following applies: read-out: inhibition of PRKCβ1. The method in brief:
as §1

The next test has as its target AKT1 (PKB alpha) (Homo sapiens, UniProt P31749). The test can be described thus: Z'-LYTE in vitro kinase assay, AKT1. It is filed as biochemical. The conditions noted are these: preliminary screen, small panel of kinases.
The next test concerns the target T6, IRAK4 (Homo sapiens, UniProt Q9NWZ3).
T6 sequence (Q9NWZ3 1-460): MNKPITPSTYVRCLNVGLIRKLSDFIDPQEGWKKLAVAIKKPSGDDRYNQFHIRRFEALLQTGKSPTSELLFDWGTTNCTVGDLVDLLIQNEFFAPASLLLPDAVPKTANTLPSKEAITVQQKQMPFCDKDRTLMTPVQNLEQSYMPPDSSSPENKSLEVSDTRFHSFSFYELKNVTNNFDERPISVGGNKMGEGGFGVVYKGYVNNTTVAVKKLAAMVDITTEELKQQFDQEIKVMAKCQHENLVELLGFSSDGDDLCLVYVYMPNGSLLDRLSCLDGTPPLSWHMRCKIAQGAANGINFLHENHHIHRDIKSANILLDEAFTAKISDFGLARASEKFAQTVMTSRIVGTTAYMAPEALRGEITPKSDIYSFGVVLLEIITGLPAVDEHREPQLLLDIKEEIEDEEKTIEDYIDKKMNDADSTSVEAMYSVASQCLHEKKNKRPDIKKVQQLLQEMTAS
The experiment in a line: Kinase profile screen at 5 μM, IRAK4. The conditions noted are these: read-out: inhibition of IRAK4. It is filed as biochemical. The procedure, abridged:
as §1

Another test addresses EGFR (Homo sapiens, UniProt P00533). The experiment in a line: Kinase profile screen at 5 μM, EGFR. It counts as biochemical. The conditions noted are these: read-out: inhibition of EGFR. The method in brief: as §1
In the next test the target is RAF1 (Homo sapiens, UniProt P04049, Y340D/Y341D). The experiment in a line: Z'-LYTE RAF1. It is filed as biochemical. The following applies: preliminary screen, small panel of kinases.
Another test concerns the target MEK1 (Homo sapiens, UniProt Q02750). The experiment in a line: Z'-LYTE MAP2K1. The conditions noted are these: preliminary screen, small panel of kinases. It counts as biochemical.

Each structure is given as a SMILES string. A value given as a limit tells only on which side of the number the result lay.

receptor tyrosine kinase IGFR, sequence (P08069 31-1367): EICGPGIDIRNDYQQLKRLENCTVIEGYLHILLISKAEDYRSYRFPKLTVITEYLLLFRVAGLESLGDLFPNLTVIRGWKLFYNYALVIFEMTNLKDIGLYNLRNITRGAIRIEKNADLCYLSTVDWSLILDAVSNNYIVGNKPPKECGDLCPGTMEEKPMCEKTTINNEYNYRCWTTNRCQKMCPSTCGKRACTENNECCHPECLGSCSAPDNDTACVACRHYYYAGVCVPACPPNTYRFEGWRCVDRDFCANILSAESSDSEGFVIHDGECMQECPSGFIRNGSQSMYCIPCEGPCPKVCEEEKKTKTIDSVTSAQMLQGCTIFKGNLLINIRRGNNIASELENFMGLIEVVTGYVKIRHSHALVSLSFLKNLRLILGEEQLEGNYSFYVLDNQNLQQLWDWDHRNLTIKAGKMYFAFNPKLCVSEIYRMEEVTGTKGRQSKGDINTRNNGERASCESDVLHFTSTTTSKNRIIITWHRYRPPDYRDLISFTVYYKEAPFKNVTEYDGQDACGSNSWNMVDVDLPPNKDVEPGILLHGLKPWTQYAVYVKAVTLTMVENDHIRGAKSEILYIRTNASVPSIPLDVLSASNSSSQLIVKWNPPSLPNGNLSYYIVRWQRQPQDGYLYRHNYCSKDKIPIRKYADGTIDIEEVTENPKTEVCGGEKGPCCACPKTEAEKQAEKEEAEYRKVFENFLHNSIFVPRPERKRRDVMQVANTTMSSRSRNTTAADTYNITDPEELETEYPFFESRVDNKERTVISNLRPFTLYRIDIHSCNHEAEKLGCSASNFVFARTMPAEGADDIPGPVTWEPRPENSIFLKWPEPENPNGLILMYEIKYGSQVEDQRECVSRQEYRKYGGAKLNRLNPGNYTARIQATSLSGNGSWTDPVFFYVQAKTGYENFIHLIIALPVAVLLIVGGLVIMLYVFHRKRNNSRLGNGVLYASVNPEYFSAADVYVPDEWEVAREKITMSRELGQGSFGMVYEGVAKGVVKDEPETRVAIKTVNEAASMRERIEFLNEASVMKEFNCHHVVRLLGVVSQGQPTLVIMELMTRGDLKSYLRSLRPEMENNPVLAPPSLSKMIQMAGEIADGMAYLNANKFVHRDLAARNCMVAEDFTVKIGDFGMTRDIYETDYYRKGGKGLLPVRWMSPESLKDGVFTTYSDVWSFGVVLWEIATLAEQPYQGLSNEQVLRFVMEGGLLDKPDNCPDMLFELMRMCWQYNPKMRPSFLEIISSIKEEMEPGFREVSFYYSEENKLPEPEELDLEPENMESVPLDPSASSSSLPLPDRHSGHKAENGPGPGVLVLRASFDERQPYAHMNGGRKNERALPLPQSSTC
cytoplasmic tyrosine kinase Src, sequence (P12931 whole entry): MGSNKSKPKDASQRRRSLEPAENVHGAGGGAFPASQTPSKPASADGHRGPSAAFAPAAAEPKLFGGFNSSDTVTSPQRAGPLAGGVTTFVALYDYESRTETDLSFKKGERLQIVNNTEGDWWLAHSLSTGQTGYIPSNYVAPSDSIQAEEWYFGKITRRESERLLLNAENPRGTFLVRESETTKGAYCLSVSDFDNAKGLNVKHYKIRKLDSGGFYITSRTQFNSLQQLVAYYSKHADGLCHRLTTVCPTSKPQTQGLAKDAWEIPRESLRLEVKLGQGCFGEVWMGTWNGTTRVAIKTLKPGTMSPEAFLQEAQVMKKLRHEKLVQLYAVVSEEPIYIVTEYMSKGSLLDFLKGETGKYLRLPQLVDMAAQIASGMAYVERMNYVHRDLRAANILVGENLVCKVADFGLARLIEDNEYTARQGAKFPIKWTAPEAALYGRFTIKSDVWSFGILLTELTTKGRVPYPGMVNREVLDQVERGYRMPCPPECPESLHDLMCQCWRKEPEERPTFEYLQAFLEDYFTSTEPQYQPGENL
T1 sequence (P31751 whole entry): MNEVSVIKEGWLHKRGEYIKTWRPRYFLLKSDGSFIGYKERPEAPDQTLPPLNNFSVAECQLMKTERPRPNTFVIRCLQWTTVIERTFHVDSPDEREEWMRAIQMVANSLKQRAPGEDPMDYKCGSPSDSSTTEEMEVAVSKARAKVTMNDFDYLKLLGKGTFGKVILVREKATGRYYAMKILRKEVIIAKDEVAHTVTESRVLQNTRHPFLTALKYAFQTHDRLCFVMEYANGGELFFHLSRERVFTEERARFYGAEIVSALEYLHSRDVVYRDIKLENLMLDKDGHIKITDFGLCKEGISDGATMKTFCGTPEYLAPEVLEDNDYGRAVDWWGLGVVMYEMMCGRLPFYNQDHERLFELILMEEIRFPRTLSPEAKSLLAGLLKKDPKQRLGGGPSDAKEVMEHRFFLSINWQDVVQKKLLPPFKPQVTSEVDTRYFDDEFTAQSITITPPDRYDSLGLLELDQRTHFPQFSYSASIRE
MEK1, sequence (Q02750 whole entry): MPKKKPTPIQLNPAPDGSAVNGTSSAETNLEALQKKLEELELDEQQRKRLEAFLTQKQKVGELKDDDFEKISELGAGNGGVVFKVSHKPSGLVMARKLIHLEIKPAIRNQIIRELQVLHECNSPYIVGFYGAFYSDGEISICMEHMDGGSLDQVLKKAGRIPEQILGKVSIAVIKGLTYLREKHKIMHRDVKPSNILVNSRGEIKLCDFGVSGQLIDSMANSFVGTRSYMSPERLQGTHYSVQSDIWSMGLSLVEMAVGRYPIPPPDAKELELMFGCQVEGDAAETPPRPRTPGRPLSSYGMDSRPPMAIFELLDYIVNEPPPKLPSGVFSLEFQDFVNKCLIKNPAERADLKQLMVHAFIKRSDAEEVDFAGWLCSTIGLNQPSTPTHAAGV
RAF1, sequence (P04049 306-648 Y340D/Y341D limits assumed): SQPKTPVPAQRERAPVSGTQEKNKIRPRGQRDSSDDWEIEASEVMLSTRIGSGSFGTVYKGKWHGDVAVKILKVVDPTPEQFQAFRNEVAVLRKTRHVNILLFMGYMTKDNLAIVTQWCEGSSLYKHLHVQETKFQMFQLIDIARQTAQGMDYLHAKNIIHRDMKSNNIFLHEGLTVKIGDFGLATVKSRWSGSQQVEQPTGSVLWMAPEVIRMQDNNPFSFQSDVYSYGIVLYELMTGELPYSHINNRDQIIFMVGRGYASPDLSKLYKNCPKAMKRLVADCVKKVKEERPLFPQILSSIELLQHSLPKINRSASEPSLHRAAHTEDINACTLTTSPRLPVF
PIM1, sequence (P11309 whole entry, species assumed): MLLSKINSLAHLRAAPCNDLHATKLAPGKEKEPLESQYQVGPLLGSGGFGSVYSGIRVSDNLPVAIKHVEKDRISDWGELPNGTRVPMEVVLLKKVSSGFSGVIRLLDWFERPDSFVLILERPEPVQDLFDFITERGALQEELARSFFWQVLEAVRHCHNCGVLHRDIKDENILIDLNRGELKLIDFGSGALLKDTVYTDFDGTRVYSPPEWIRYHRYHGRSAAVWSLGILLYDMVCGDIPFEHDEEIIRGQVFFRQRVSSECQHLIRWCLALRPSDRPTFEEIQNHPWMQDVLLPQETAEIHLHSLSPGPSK
AKT1 (PKB alpha), sequence (P31749 whole entry): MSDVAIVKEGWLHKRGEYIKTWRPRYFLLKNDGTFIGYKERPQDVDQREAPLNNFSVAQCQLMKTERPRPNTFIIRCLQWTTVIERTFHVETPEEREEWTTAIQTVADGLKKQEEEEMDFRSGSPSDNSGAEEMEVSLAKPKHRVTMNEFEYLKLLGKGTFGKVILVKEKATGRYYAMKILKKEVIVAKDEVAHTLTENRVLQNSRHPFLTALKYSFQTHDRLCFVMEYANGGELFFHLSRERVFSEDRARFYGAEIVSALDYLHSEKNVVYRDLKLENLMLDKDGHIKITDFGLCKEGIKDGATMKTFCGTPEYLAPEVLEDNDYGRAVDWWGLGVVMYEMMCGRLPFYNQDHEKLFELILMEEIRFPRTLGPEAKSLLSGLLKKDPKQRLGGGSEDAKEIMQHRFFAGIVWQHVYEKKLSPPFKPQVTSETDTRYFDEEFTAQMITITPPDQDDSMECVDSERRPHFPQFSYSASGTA
PRKCβ1, sequence (P05771 whole entry): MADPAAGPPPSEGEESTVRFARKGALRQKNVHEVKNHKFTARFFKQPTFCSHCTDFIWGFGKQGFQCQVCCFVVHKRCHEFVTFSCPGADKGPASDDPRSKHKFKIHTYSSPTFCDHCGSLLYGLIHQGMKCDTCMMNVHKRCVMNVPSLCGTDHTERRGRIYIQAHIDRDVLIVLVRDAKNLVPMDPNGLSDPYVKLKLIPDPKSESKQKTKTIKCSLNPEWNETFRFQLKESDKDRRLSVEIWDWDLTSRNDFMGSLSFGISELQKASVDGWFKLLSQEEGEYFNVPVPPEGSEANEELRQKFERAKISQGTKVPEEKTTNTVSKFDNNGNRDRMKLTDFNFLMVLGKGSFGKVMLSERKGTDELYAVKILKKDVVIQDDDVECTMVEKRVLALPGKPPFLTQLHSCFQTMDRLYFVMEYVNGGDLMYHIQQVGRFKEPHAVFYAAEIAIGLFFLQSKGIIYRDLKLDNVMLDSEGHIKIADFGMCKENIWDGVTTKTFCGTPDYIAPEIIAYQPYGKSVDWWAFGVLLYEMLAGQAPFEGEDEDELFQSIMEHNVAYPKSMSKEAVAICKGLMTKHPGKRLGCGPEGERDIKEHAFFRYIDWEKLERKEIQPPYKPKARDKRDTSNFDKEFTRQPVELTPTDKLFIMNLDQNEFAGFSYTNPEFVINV

Regarding `O=C1/C(=C/c2ccccc2F)CNC/C1=C\c1ccccc1F` [Compound 3, 3,5-bis(2-flurobenzylidene)piperidin-4-one], the “mechanism of IKKβ blockade” value in the test on IKKβ is on record as “mixed mechanism”. Also, the “inhibition of IGFR” value in test [1] was “no measurable inhibition”. Moreover, in test [2], the “inhibition of Src” value is “weak effect”.
For `O=C1/C(=C/c2ccccn2)CNC/C1=C\c1ccccn1` [Compound 4, 3,5-Bis(2-pyridinylmethylidene)-4-piperidone], the “α (mixed-model parameter, global analysis of Michaelis-Menten graph)” value at AKT2 [3] is 31. For the same compound, the inhibition at 5 µM was at least 85% on NEK1; at most 10% at ACVR1B; at most 10% at CDK7; at most 10% at PIM1; at least 85% at CHEK1; at least 85% at KDR (VEGFR2). Moreover, the inhibition at 5 µM was at most 10% at CDK2, at least 85% at PRKCβ1, at most 10% at IRAK4 and at most 10% at EGFR. In addition, in [4], the “kinase suppression by comparison with curcumin” value is at least 10 fold. In the test on panel of 50 kinases, the “number of kinases inhibited at ≤40%” value is 28. Further, in the test on panel of 50 kinases, the “number of kinases with 40-80% inhibition (modestly blocked)” value was “twelve”. Besides, the “inhibition of AKT2” value on AKT2 [5] is “significantly increased blocking action”. Also, at IKBKB (IKKβ), the “inhibition of IKKβ” value was “moderate inhibition”. Moreover, in test [1], the “inhibition of IGFR” value is “no measurable inhibition”. Besides, the “inhibition of AKT1” value against AKT1 (PKB alpha) is reported as “significantly increased blocking action”. Further, the “inhibition of Src” value in [2] is “weak effect”. Besides, on RAF1, the “inhibition of RAF1” value was “moderate inhibition”. In addition, the “inhibition of MEK1” value against MEK1 was “moderate inhibition”.

The values are drawn from publication PMC3927397 (Journal of medicinal chemistry, 2013).
